High-throughput results as filed in PubChem.
OXTR agonist: human OXTR agonists, primary screen, fluorescence, CHO-OTR cells, Fluo-8 calcium; 320,000 compounds, 0.32% hits; AID 2435, 2010; activation, % at 3 µM; Fluo-8 calcium fluorescence; normalized: DMSO 0%, oxytocin 100%; Oxytocin receptor (Homo sapiens), P30559;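 active means activation above the mean of all tested compounds plus 3 SD, cutoff set per screening run, cut at about 20% in these data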;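 further: peak over basal fluorescence ratio from a 100 s FLIPR kinetic read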
Target sequence (P30559 whole entry, looked up): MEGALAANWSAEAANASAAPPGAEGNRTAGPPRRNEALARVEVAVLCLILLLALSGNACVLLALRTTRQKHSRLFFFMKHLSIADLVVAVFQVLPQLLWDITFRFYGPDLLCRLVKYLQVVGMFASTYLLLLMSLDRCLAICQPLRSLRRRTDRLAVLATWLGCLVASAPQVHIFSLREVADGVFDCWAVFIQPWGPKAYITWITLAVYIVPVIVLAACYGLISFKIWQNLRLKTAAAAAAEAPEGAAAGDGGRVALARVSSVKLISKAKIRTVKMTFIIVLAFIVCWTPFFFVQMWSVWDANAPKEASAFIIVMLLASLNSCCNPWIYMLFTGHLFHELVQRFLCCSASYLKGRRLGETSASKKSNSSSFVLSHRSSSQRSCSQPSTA
TAAR1 antagonist: human TAAR1 antagonists, primary screen, Fluo-8 calcium fluorescence, CHO RD-HGA16 cells; antagonist; 360,000 compounds, 1.5% hits; Trace amine-associated receptor 1 (Homo sapiens), Q96RJ0; inhibition, % at 3 µM;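 active means inhibition above a per-plate cutoff, the mean inhibition of test compounds on that plate plus 3 SD, cut at about 49% in these data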;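 further: 0% = DMSO plus EC80 beta-PEA response and 100% = DMSO alone without agonist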
Target sequence (Q96RJ0 whole entry, looked up): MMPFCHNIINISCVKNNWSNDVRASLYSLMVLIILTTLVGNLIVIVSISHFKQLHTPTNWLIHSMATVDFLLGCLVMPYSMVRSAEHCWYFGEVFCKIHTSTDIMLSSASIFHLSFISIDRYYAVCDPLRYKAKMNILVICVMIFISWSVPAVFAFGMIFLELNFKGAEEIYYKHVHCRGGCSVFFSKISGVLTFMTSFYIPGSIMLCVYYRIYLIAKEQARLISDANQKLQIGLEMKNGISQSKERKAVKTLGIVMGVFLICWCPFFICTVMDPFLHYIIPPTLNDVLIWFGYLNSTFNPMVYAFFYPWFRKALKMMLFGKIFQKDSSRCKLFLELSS
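Assay system: RD-HGA16 CHO cells with stable hTAAR1 and Gα16 / Reagent: EC80 β-phenethylamine stimulus / Doses: 3 µM, single point / Timing: dye loading 75 min at 37 °C, then 30 min room temperature / Measured by: Fluo-8 intracellular calcium dye fluorescence, real-time kinetic reads / Controls: vehicle wells and EC80 agonist wells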
OXTR potentiate: human OXTR potentiators, primary screen, fluorescence, CHO-OTR cells, Fluo-8 calcium; Oxytocin receptor (Homo sapiens), P30559; Fluo-8 calcium fluorescence, potentiator mode; 0% = oxytocin EC15, 100% = EC100; activation, % at 3 µM; 320,000 compounds, 0.061% hits;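 active means activation above that plate's cutoff, the mean activation of tested compounds plus 3 SD, cut at about 6.6% in these data, passing the limit was not always enough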;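 further: 100% uses oxytocin at 75 nM as the full agonist control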
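Measured by – Fluo-8 calcium dye fluorescence · Test system – human OTR in CHO cells · Dosing – one concentration, 3.0 µM compound · Controls – EC15 oxytocin alone as 0%, 75 nM oxytocin as 100% · Evaluation – normalized max/min fluorescence ratio, % activation · Timing – 6 min pre-incubation, 100 s read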
TAAR1 agonist: human TAAR1 agonists, primary screen, Fluo-8 calcium fluorescence, CHO RD-HGA16 cells; AID 624467, 2012; 360,000 compounds, 0.99% hits; activation, % at 3 µM; Trace amine-associated receptor 1 (Homo sapiens), Q96RJ0; vehicle wells 0%, saturating PEA agonist 100%;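 active means activation above the mean activation of all test compounds in the run plus 3 SD, cut at about 38% in these data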
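Assay system: CHO-derived RD-HGA16 cells with stable Gα16 and human TAAR1; timing: 17-24 h seeding, 75 min 37 °C dye, 30 min RT; read-out: % activation from peak over basal fluorescence ratio, DMSO-to-PEA scaled; measured by: kinetic Fluo-8 calcium fluorescence; benchmarks: low control DMSO, high control PEA (EC100); doses: 3 µM single concentration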
V1aR counter: agonists of human V1a receptor, primary screen, counter-screen for OXTR agonist project, fluorescence, CHO-V1R cells | Vasopressin V1a receptor (Homo sapiens), P37288 | Fluo-8 calcium fluorescence, agonist mode; 0% DMSO, 100% 3 nM vasopressin | activation, % at 3 µM | 320,000 compounds, 0.25% hits;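 active means activation above the mean activation of all tested compounds plus 3 SD, per screening run, cut at about 20% in these data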;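 further: signal is peak over basal fluorescence ratio across a 100 second FLIPR read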
TAAR1 ag confirm: human TAAR1 agonists, retest of hits, confirmation, Fluo-8 calcium fluorescence, CHO RD-HGA16 cells | shares compounds with TAAR1 agonist | scaled: DMSO 0%, maximal phenethylamine 100% | activation, % at 3 µM | 2,400 compounds, 82% hits;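 active means activation above a cutoff set at the run's mean compound activation plus 3 SD, cut at about 39% in these data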
Ga16 ag counter: nonselective calcium mobilization agonists, CHO-Ga16 cells, counter-screen for hTAAR1 agonist project, cell-based, fluorescence, CHO-Ga16 parental line | activation, % at 3 µM | 2,400 compounds, 50% hits | shares compounds with TAAR1 agonist | Fluo-8 calcium fluorescence; normalized to maximal ATP response, DMSO zero;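 active means activation above the run cutoff, the mean activation over all tested wells plus 3 SD, cut at about 12% in these data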;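 further: 0% = DMSO wells and 100% = maximal ATP response on the peak over basal ratio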
TAAR1 desensitize: TAAR1 desensitization by agonist hits, confirmation, counter-screen for TAAR1 agonist project, cell-based, fluorescence, tachyphylaxis. shares compounds with TAAR1 agonist. CHO RD-HGA16 hTAAR1, Fluo-8 calcium, beta-PEA response inhibition. inhibition, % at 3 µM. 2,400 compounds, 46% hits. AID 651951, 2012;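 active means inhibition above the run cutoff, the mean inhibition of all test compounds plus 3 SD, cut at about 49% in these data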;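 further: beta-PEA stimulus applied at its EC80; loss of beta-PEA calcium signal after compound pretreatment read as receptor desensitization; 0% = DMSO with beta-PEA at EC80 and 100% = DMSO alone without agonist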
Ga16 nonsel ant: inhibition of ATP-evoked calcium response in CHO-Ga16 cells, counter-screen for TAAR1 agonist project, cell-based, fluorescence. shares compounds with TAAR1 agonist. CHO-Ga16 ATP-induced calcium, Fluo-8 fluorescence. inhibition, % at 3 µM. 2,400 compounds, 39% hits. AID 651952, 2012;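 active means inhibition above the plate's mean compound inhibition plus 3 SD, computed per plate, cut at about 22% in these data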;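 further: 0% = EC80 ATP with DMSO and 100% = DMSO wells without ATP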
* = called active by the depositor; / = no result given; + = active, no number. Rows were chosen to be rich in hits. Some 2.3% of all compounds tested hit in one or more screens of this group.

SMILES	OXTR agonist	TAAR1 antagonist	OXTR potentiate	TAAR1 agonist	V1aR counter	TAAR1 ag confirm	Ga16 ag counter	TAAR1 desensitize	Ga16 nonsel ant
CCN1CCc2c(sc(NC(=O)Nc3ccc(Cl)c(Cl)c3)c2C(N)=O)C1	219*	102*	-12	178*	173*	164*	177*	90*	88*
Cc1ccc2c(c1)N(CC(=O)NCC(C)c1ccccc1)C(=O)c1cccnc1O2 (configuration not stated)	-2	47	-6	56*	-1	74*	3	50*	10
CC(C)(C)c1ccc(C(=O)NNC(=S)NC(=O)c2cccnc2)cc1	8	35	2	86*	13	49*	47*	38	28*
CC(=NNC(=O)c1ccncc1)c1ccc2ccccc2c1O	/	76*	/	167*	/	72*	153*	54*	78*
Cc1cccc(N2C(=O)C(O)=C(C(=O)c3cccs3)C2c2ccc(C(C)C)cc2)n1 (configuration not stated)	33*	26	-14	69*	33*	80*	67*	51*	33*
COc1cc(/C=C(\NC(=O)c2ccccc2)C(=O)Nc2nccs2)ccc1OC(C)=O	3	-8	-1	3	2	/	/	/	/
c1ccc(CCNCCCOc2cccc3ccccc23)cc1	10	43	-13	57*	10	95*	26*	87*	34*
Cc1cc(C)cc(OCC(=O)Nc2cnn(CCCC(=O)O)c2)c1	0	0	-2	0	1	/	/	/	/
O=C(c1ccccc1)N1CCC(c2nc(-c3ccc(S(=O)(=O)NCC4CCCO4)cc3)no2)CC1 (configuration not stated)	16	33	-10	43*	9	10	10	16	27*
FC(F)C(F)(F)c1cc(-c2ccc(Cl)cc2)n[nH]1	21*	49	-19	63*	22*	57*	22*	48	26*
CCCCN(C)CCC(=O)Nc1ccc2c(c1)CCC2	2	9	-7	44*	2	69*	1	16	-1
Cc1noc(C)c1NC(=O)N(C)C[C@@H]1OCc2cn(nn2)CCCC(=O)N([C@@H](C)CO)C[C@H]1C	/	9	/	1	/	/	/	/	/
CC1(c2ccc([N+](=O)[O-])cc2)NC(=O)N(CC(=O)c2ccc3c(c2)OCO3)C1=O (configuration not stated)	34*	47	-20	90*	23*	117*	70*	76*	37*
Oc1cccc2ccc(Nc3ccccn3)nc12	3	3	-11	48*	-1	58*	2	-5	-4
O=[N+]([O-])c1ccc(N2CCN(Cc3ccccc3)CC2)s1	-1	19	-17	0	1	/	/	/	/
O=C(NCCCN1CCCC1=O)c1cc(-c2ccc(F)cc2)nc2ccccc12	-1	33	-6	10	0	/	/	/	/
Cc1cc(/C=C(\C#N)c2nc3ccccc3[nH]2)c(C)n1C	1	-12	-8	2	0	/	/	/	/
COC(=O)[C@@H](NC(=O)NCc1cccs1)C(C)C	0	3	6	10	0	/	/	/	/
Cc1ccc(S(=O)(=O)NC(=O)NCCc2ccccc2)cc1	0	18	0	71*	0	81*	0	37	13
CN1Cc2cccc3c2C(Cc2ccccc2S3)C1 (configuration not stated)	-2	-22	1	59*	0	61*	5	19	6
CCOC(=O)C1(C)CCN1C(=O)c1cc(-c2ccc(Cl)cc2)oc1C (configuration not stated)	/	4	/	0	/	/	/	/	/
OC(c1ccccc1)(c1ccccc1)C1CCN(CCCOc2cc(F)cc(F)c2)CC1	/	33	/	49*	/	35	32*	49*	46*
COC(=O)c1sc(NC(=S)NC(=O)c2ccccc2)nc1C	-1	-17	-1	12	0	/	/	/	/
CCN(CC)C1=CC2=CC(=C(C#N)C#N)CCC2CC1 (configuration not stated)	807*	109*	-21	1000*	750*	+	+	106*	103*
CN(c1ccccc1)S(=O)(=O)c1cccc(C(=O)OCC(=O)NCc2ccccc2)c1	1	25	-5	5	3	/	/	/	/
SMILES	OXTR agonist	TAAR1 antagonist	OXTR potentiate	TAAR1 agonist	V1aR counter	TAAR1 ag confirm	Ga16 ag counter	TAAR1 desensitize	Ga16 nonsel ant
C[C@H](CO)N1C[C@H](C)[C@H](CN(C)C(=O)c2ccccn2)Oc2cc(C#Cc3ccc(F)cc3)ccc2S1(=O)=O	/	17	/	13	/	/	/	/	/
CCOc1cccc(-c2c(C(=O)N/N=C/c3ccsc3)nnn2-c2nonc2N)c1	25*	20	-7	118*	24*	136*	93*	67*	27*
COC[C@@H]1CCCN1c1ccc2c(c1)O[C@H](COCc1ccccc1)CN([C@@H](C)c1ccccc1)S2(=O)=O	/	-22	/	0	/	/	/	/	/
Cc1cc(Br)cn2c(Cc3ccccc3C(F)(F)F)c(-c3ccco3)nc12	/	-14	/	1	/	/	/	/	/
CN=C(Nc1ccc2c(c1)OCO2)SC1CC(=O)N(c2ccccc2)C1=O (configuration not stated)	4	14	-4	6	4	/	/	/	/
O=C(NCc1ccco1)c1cccc(-c2ccc3nccn3c2)c1	/	-15	/	0	/	/	/	/	/
CC(C)(C)C1=NN(c2ccc([N+](=O)[O-])cc2)C(c2ccccc2)C1 (configuration not stated)	0	34	-3	62*	0	0	0	6	9
O=c1ccnc(NCCc2ccccc2)[nH]1	0	/	-2	/	2	/	2	/	6
